Laboratory results published in ChEMBL document CHEMBL4402562, “Discovery of Novel Peptidomimetic Boronate ClpP Inhibitors with Noncanonical Enzyme Mechanism as Potent Virulence Blockers in Vitro and in Vivo” (J Med Chem, 2020).
Calls of active or inactive are those of the source. The rule behind the calls is not given here.

Test system: Staphylococcus aureus
Assay: Antivirulence activity against methicillin-resistant Staphylococcus aureus ATCC 33591 infected in BALB/c mouse model of skin abscess assessed as reduction in liver histopathological changes at 1.5 to 3 mg/kg injected into shaved area of skin once daily for 4 days measured after 12 hrs post last dose by hematoxylin and eosin staining based optical microscopy
Type: functional, organism-based
In short: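 Same MRSA ATCC 33591 skin-abscess model in female BALB/c mice (n=5/group), 40 µL compound at 1.5 or 3 mg/kg injected into the infected shaved skin once daily for 4 days. On day 4 infected skin and heart, liver, spleen, lung, kidney fixed in 4% paraformaldehyde, embedded, sectioned, H&E stained and examined by microscopy; PBS-treated uninfected and vehicle controls.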

CC(C)C[C@H](NC(=O)[C@H](Cc1c[nH]c2ccccc12)NC(=O)c1cc(Cl)ccc1Cl)B(O)O
Activity: Active
